# UCH37 DUB inh = blocks the human deubiquitinase UCH37 | purified proteasome/UCH37, Ub-AMC cleavage fluorescence | inhibition, % (no concentration beside the values) | 330,000 tested, 0.33% active | AID 588478;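 active means mean inhibition over replicate wells above about 20%, limit read from the data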;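 further: 0% = compound-free wells with enzyme and 100% = wells lacking proteasome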
# Target sequence (Q9Y5K5 whole entry, looked up): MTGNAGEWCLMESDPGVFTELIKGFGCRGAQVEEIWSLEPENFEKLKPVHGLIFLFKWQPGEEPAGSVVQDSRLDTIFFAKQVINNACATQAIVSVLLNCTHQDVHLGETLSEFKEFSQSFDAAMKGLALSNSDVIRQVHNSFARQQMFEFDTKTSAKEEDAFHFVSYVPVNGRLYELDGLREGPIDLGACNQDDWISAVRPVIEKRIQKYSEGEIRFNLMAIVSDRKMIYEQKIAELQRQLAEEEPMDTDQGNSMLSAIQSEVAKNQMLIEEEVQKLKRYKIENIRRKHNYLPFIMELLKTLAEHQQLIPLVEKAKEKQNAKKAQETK
#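 Material: human UCH37 enzyme supplied as purified proteasome complex. Measure: % inhibition of Ub-AMC cleavage fluorescence. Medium: pH 7.4 Tris-HCl (50 mM) with ovalbumin, ATP-MgCl2, DTT. Times: 30 min preincubation with enzyme, 25 min cleavage at room temperature. Detection: AMC fluorescence intensity at 355/460 nm.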
# MsrA inhibitor = inhibits bovine methionine sulfoxide reductase A; 360,000 tested, 0.75% active; inhibition, % at 15.5 µM; purified bovine MsrA, absorbance read-out;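 further: 0% = vehicle wells with enzyme and 100% = reference inhibitor wells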
# Vif imaging = blocks HIV Vif function. HEK293T cells, Vif self-association by quenched fluorescence, imaging, 24 h. inhibition, % at 7.49 µM. 340,000 tested, 0.35% active; in the data active means inhibition above about 50%, passing the limit was not always enough
# aDG glyco act = alpha-DG glycosylation activation; 360,000 tested, 0.22% active; activation, % at 10 µM; Pro5-aDG cells, alpha-DG glycosylation AlphaScreen (IIH6); 0% Pro5, 100% B10-LARGE cell signal; AID 624168;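 active means activation of at least 8% versus controls, or a plate z-score of at least 8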;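 further: Pro5 are CHO cells carrying HIG-tagged alpha-DG that lacks glycosylation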
# N-glyco inh = blocks N-linked glycosylation in D54 reporter cells | D54 ERlucT glycosylation luciferase reporter, 24 h; percent of 100 nM tunicamycin response | reporter increase, % at 12.5 µM | 360,000 tested, 0.23% active | AID 588692;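 active means mean luciferase reporter signal, scaled so untreated is 0 and the glycosylation-blocking control 100, at or above a set limit in every replicate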;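 further: luciferase carries N-glycosylation sites so blocking glycosylation raises the light; 0% = median of neutral control wells and 100% = median of 100 nM tunicamycin wells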
# MsrA act = bovine methionine sulfoxide reductase A activation; purified bovine MsrA, absorbance read-out; activation, % at 10.6 µM; 360,000 tested, 0.3% active; in the data active means activation above about 7.5%;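 further: 0% = vehicle and 100% = reference activator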
# MsrA act confirm = bovine methionine sulfoxide reductase A activation confirmed | activation, % at 10.6 µM | shares compounds with MsrA act | purified bovine MsrA, absorbance read-out | AID 602270 | 1,000 tested, 12% active; in the data active means activation above about 4%;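 further: enzyme coupled to thioredoxin and thioredoxin reductase with NADPH; 0% = vehicle wells and 100% = reference activator wells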
# aDG conf = alpha-DG glycosylation activation, confirmation; Pro5-aDG cells, IIH6 AlphaLISA; scaled to LARGE-overexpressing B10 cells as 100%; activation, % at 10 µM (by protocol); AID 651671; shares compounds with aDG glyco act; 600 tested, 17% active;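 active means activation of at least 7% in one or more replicates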;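 further: cells exposed to compound for two days before detection; 0% = DMSO-treated Pro5 cells and 100% = DMSO-treated B10-LARGE cells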
# MsrA conf = bovine MsrA inhibition, confirmed; shares compounds with MsrA inhibitor; purified bovine MsrA, absorbance read-out; inhibition, % at 15.5 µM; 2,300 tested, 41% active; AID 651822;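 further: coupled to thioredoxin reductase with NADPH and selenocystamine and DMSO as substrate; 0% = vehicle only and 100% = full effect of reference inhibitor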
# Numbers without * were called inactive; i = inactive; x = no result given. An excerpt weighted towards active compounds, which were near 1.9% of everything screened. Unless noted, no stated cut-off is given here; in the data, active means inhibition above about 4.5%; inactive means the rest.
SMILES,UCH37 DUB inh,MsrA inhibitor,Vif imaging,aDG glyco act,N-glyco inh,MsrA act,others
CCOC(=O)c1c(N)n(CCCOC(=O)c2ccco2)c2nc3ccccc3nc12,i,1,-9,14*,-11,11*,MsrA act confirm=1
CN(C)c1ccc(C(=O)c2ccc(N(C)C)cc2)cc1,4,5.0*,4,0,10,-8,MsrA conf=4
Cc1ccc(C)c(Cn2c(C(=O)O)c(C=O)c3ccccc32)c1,5,0,-2,0,2,-5,
CC1CCC2[C@@H](C)C(=O)OC3O[C@]4(C)CCC1C32OO4 (some centres not stated),6,-1,-3,2.6*,2,-2,aDG conf=0
COC(=O)C1=C(c2ccc(C(C)=O)cc2)C[C@@H]2CC[C@H]1N2C(=O)NC1CCCCC1,0,0,-8,7.3*,7,-7,aDG conf=-1
CN1CCC(N(C)c2ncnc3ccc(Br)cc23)CC1,5,2,-7,0,-5,-6,
N#CCCn1cc(C(=O)Nc2ccccc2Br)c(-c2ccc([N+](=O)[O-])cc2)n1,0,47*,x,0,2,3,MsrA conf=0
O=C(O)c1cccc(NC(=O)N2C[C@H]3C[C@@H](C2)c2cccc(=O)n2C3)c1,1,-1,9,0,1,8.9*,MsrA act confirm=-3
CCC12CN3CCN(CC(C3)C1=NNC(N)=O)C2,-1,x,x,x,x,x,
CC(C)CC(=NO)c1cn(C)c2ccccc12,4,x,x,x,x,x,
CN1C(=O)C(Cc2ccccc2)C(=O)N(C)C1=O,x,-1,2,0,1,-1,
C[C@]12CCC3C(CCC4=CC(=NOCC(=O)NC(CCC(=O)O)C(=O)O)CC[C@@]43C)C1CCC2O (some centres not stated),4,x,x,x,x,x,
C[C@]12CC[C@@H](O)C[C@@H]1CC[C@@H]1[C@@H]2CC[C@]2(C)C(=O)[C@H](O)C[C@@H]12,x,x,12,-1,-3,19*,MsrA act confirm=-1
CCC1(c2ccc(N)cc2)CCC(=O)NC1=O (configuration not stated),1,-1,0,12*,3,-1,aDG conf=-1
COC(=O)C1=C(c2ccc3ccccc3c2)C[C@@H]2CC[C@H]1N2C(=O)NC1CCCCC1,-2,x,-5,0,-4,-11,
CNC(=S)N1CCN(CCN=Cc2c(O)n(-c3ccc(C)cc3)c(=S)[nH]c2=O)CC1,3,4.7*,-3,0,3,-6,MsrA conf=3
Clc1ccccc1CNC1CN2CCC1CC2 (configuration not stated),3,1,8,0,2,-1,
C[C@]12CCC3[C@@H](CC[C@@H]4C[C@H](O)CC[C@]34C)[C@@H]1CCC2=O (some centres not stated),-2,-1,9,0,0,-5,
CN(C)c1ccc(/C=C2/C(=O)NC(=O)N(CCc3ccc(F)cc3)C2=O)cc1,6,4,-3,0,4,-4,
CN(C)c1ccc(/C=C2/C(=NO)C3CCN2CC3)cc1,9,x,x,x,x,x,
CCC(=Nc1ccc2c(c1)CCC2)c1c(O)n(C)c(=O)n(C)c1=O,2,0,-19,3,2,-2,
CCOC(=O)c1c(C=O)c2ccccc2n1Cc1ccccc1,3,4.9*,0,0,-2,-2,MsrA conf=5.0*
CCCNC(=O)Cn1cnc2sc(C(=O)N3CCC4(CC3)OCCO4)c(C)c2c1=O,4,1,6,14*,3,-3,aDG conf=0
COc1cc(N2CCOCC2)ccc1/C=C1\C(=O)NC(=O)N(Cc2ccc3c(c2)OCO3)C1=O,6,6.2*,-3,0,2,-5,MsrA conf=2

# From PubChem BioAssay
